ChEMBL document CHEMBL1148367, “Novel azapeptide inhibitors of hepatitis C virus serine protease” (J Med Chem, 2004)
*1 amine or outer side, *2 acyl side, *3 side chain or, on linkers, in order; H or OH if unused. Where a SMILES comes first, the peptide text is derived from it. [ ]: non-standard residue; d: D form. The star is where a group is joined. NH(1S-phenylpropyl) = CC[C@H](N*)c1ccccc1; NH(1R-phenylethyl) = C[C@@H](N*)c1ccccc1; NH(1S-phenylethyl) = C[C@H](N*)c1ccccc1; X8 = O=C(N(CC(F)(F)F)N[*:1])[*:2]; Hyp = O=C(O)[C@@H]1C[C@@H](O)CN1; NHPiperonyl = c1cc2c(cc1CN*)OCO2; X12 = CCCN(N*)C(=O)NN(C)c1ccccc1; X5 = CC(C)CCN(N[*:1])C(=O)[*:2]; azaNva = CCCN(N[*:1])C(=O)[*:2]; AzaAla = CN(N[*:1])C(=O)[*:2]; X10 = CCCN(N*)C(=O)CCc1ccccc1; X3 = C[C@H](N*)c1cccc2ccccc12; X9 = CCCCCN(N[*:1])C(=O)[*:2]; NMe(benzyl) = CN(Cc1ccccc1)*; X6 = CCCN(N*)C(=S)NCc1ccccc1; X7 = CCCN(N*)C(=O)OCc1ccccc1; X1 = c1ccc2c(c1)CC[C@@H]2N*; X4 = C[C@H](N*)c1ccc(Br)cc1; X14 = C[C@H](N*)c1nnn[nH]1; X11 = C[C@H](N*)C1CCCCC1; X13 = c1ccc2c(c1)CCN2*; NHBn = c1ccc(CN*)cc1; X2 = CCCN(N*)C(N)=O; Bn = c1ccc(C*)cc1

What was measured:
NS3 [1] = molecular target: T1, NS3 (Hepatitis C virus, UniProt A3EZJ3); assay: Inhibitory concentration against Hepatitis C virus serine protease; set-up: species or system Hepacivirus hominis
T1 sequence (A3EZJ3 whole entry): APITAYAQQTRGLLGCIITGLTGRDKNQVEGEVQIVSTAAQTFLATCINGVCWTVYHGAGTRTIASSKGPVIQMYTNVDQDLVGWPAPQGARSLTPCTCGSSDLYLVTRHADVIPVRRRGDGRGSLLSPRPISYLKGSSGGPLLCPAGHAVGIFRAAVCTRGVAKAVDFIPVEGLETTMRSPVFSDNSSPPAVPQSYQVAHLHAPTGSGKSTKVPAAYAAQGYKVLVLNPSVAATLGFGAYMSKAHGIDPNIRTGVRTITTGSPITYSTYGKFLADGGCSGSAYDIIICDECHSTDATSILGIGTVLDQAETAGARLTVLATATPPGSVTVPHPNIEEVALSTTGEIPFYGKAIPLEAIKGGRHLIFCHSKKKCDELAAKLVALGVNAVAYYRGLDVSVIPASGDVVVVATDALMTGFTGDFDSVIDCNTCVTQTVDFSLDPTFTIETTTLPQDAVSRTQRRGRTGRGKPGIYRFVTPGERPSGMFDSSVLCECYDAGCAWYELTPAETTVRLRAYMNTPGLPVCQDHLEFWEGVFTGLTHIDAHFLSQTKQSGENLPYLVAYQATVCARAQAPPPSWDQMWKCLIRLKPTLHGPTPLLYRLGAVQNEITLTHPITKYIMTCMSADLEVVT

NS3 [2] = molecular target: T1, NS3; assay: Inhibitory concentration against Hepatitis C virus NS3 serine protease; set-up: species or system Hepacivirus hominis
In short: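 HCV NS3 serine protease IC50 from the group's in-house protease assay, run as previously described. Each reported value is the mean of at least four determinations.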

**Q.** How did the IC50 (NS3 [1]) turn out when `CCC[C@@H](NC(=O)[C@@H]1C[C@@H](OCc2ccccc2)CN1C(=O)[C@@H](NC(=O)[C@@H](NC(=O)[C@@H](CCC(=O)O)NC(=O)[C@H](CC(=O)O)NC(C)=O)[C@@H](C)CC)C(C)C)C(=O)O` was run?
**A.** 34000 nM

**Q.** With `CC[C@H](C)[C@H](NC(=O)[C@@H](CCC(=O)O)NC(=O)[C@H](CC(=O)O)NC(C)=O)C(=O)N[C@H](C(=O)N1C[C@H](OCc2ccccc2)C[C@H]1C(=O)NN(CC(C)C)C(=O)N[C@@H](C)c1ccccc1)C(C)C` as the compound, how does the IC50 (NS3 [1]) read?
**A.** 2400 nM

**Q.** For `CCC(CC)N(NC(=O)[C@@H]1C[C@@H](OCc2ccccc2)CN1C(=O)[C@@H](NC(=O)[C@@H](NC(=O)[C@@H](CCC(=O)O)NC(=O)[C@H](CC(=O)O)NC(C)=O)[C@@H](C)CC)C(C)C)C(=O)N[C@@H](C)c1ccccc1`, which IC50 (NS3 [1]) is on record?
**A.** 4100 nM

**Q.** `CCCCN(NC(=O)[C@@H]1C[C@@H](OCc2ccccc2)CN1C(=O)[C@@H](NC(=O)[C@@H](NC(=O)[C@@H](CCC(=O)O)NC(=O)[C@H](CC(=O)O)NC(C)=O)[C@@H](C)CC)C(C)C)C(=O)N[C@@H](C)c1ccccc1` was tested. Which IC50 (NS3 [1]) did it give?
**A.** 99 nM

**Q.** Which IC50 (NS3 [1]) does the source give for `CC[C@H](C)[C@H](NC(=O)[C@@H](CCC(=O)O)NC(=O)[C@H](CC(=O)O)NC(C)=O)C(=O)N[C@H](C(=O)N1C[C@H](OCc2ccccc2)C[C@H]1C(=O)NN(CC)C(=O)N[C@@H](C)c1ccccc1)C(C)C` here?
**A.** 85 nM

**Q.** `CCC[C@H](NC(=O)[C@@H]1C[C@@H](OCc2ccccc2)CN1C(=O)[C@@H](NC(=O)[C@@H](NC(=O)[C@@H](CCC(=O)O)NC(=O)[C@H](CC(=O)O)NC(C)=O)[C@@H](C)CC)C(C)C)C(N)=O` was tested. Which IC50 (NS3 [1]) did it give?
**A.** 26000 nM

**Q.** How did the IC50 (NS3 [1]) turn out when `CCC[C@H](NC(=O)[C@@H]1C[C@@H](OCc2ccccc2)CN1C(=O)[C@@H](NC(=O)[C@@H](NC(=O)[C@@H](CCC(=O)O)NC(=O)[C@H](CC(=O)O)NC(C)=O)[C@@H](C)CC)C(C)C)C(=O)O` was run?
**A.** 600 nM

**Q.** For `CCCN(NC(=O)[C@@H]1C[C@@H](OCc2ccccc2)CN1C(=O)[C@@H](NC(=O)[C@@H](NC(=O)[C@@H](CCC(=O)O)NC(=O)[C@H](CC(=O)O)NC(C)=O)[C@@H](C)CC)C(C)C)C(N)=O` (Ac-D[dE]IV[Hyp](Bn)-X2), which IC50 (NS3 [1]) is on record?
**A.** 17500 nM

**Q.** `CCCN(NC(=O)[C@@H]1C[C@@H](OCc2ccccc2)CN1C(=O)[C@@H](NC(=O)[C@@H](NC(=O)[C@@H](CCC(=O)O)NC(=O)[C@H](CC(=O)O)NC(C)=O)[C@@H](C)CC)C(C)C)C(=S)NCc1ccccc1` (Ac-D[dE]IV[Hyp](Bn)-X6) was tested. Which IC50 (NS3 [1]) did it give?
**A.** 4200 nM

**Q.** With `CCCN(NC(=O)[C@@H]1C[C@@H](OCc2ccccc2)CN1C(=O)[C@@H](NC(=O)[C@@H](NC(=O)[C@@H](CCC(=O)O)NC(=O)[C@H](CC(=O)O)NC(C)=O)[C@@H](C)CC)C(C)C)C(=O)OCc1ccccc1` (Ac-D[dE]IV[Hyp](Bn)-X7) as the compound, how does the IC50 (NS3 [1]) read?
**A.** 800 nM

**Q.** For `CCCN(NC(=O)[C@@H]1C[C@@H](OCc2ccccc2)CN1C(=O)[C@@H](NC(=O)[C@@H](NC(=O)[C@@H](CCC(=O)O)NC(=O)[C@H](CC(=O)O)NC(C)=O)[C@@H](C)CC)C(C)C)C(=O)CCc1ccccc1` (Ac-D[dE]IV[Hyp](Bn)-X10), which IC50 (NS3 [1]) is on record?
**A.** 710 nM

**Q.** For `CCCN(NC(=O)[C@@H]1C[C@@H](OCc2ccccc2)CN1C(=O)[C@@H](NC(=O)[C@@H](NC(=O)[C@@H](CCC(=O)O)NC(=O)[C@H](CC(=O)O)NC(C)=O)[C@@H](C)CC)C(C)C)C(=O)NN(C)c1ccccc1` (Ac-D[dE]IV[Hyp](Bn)-X12), which IC50 (NS3 [1]) is on record?
**A.** 480 nM

**Q.** How did the IC50 (NS3 [1]) turn out when `CC[C@H](C)[C@H](NC(=O)[C@@H](CCC(=O)O)NC(=O)[C@H](CC(=O)O)NC(C)=O)C(=O)N[C@H](C(=O)N1C[C@H](OCc2ccccc2)C[C@H]1C(=O)NN(C)C(=O)N[C@@H](C)c1ccccc1)C(C)C` (Ac-D[dE]IV[Hyp](Bn)[AzaAla]-{NH(1S-phenylethyl)}) was run?
**A.** 430 nM

**Q.** Which IC50 (NS3 [1]) does the source give for `CC[C@H](C)[C@H](NC(=O)[C@@H](CCC(=O)O)NC(=O)[C@H](CC(=O)O)NC(C)=O)C(=O)N[C@H](C(=O)N1C[C@H](OCc2ccccc2)C[C@H]1C(=O)NN(CCC(C)C)C(=O)N[C@@H](C)c1ccccc1)C(C)C` (Ac-D[dE]IV[Hyp](Bn)[X5]-{NH(1S-phenylethyl)}) here?
**A.** 5700 nM

**Q.** `CC[C@H](C)[C@H](NC(=O)[C@@H](CCC(=O)O)NC(=O)[C@H](CC(=O)O)NC(C)=O)C(=O)N[C@H](C(=O)N1C[C@H](OCc2ccccc2)C[C@H]1C(=O)NN(CC(F)(F)F)C(=O)N[C@@H](C)c1ccccc1)C(C)C` (Ac-D[dE]IV[Hyp](Bn)[X8]-{NH(1S-phenylethyl)}) was tested. Which IC50 (NS3 [1]) did it give?
**A.** 340 nM

**Q.** With `CCCCCN(NC(=O)[C@@H]1C[C@@H](OCc2ccccc2)CN1C(=O)[C@@H](NC(=O)[C@@H](NC(=O)[C@@H](CCC(=O)O)NC(=O)[C@H](CC(=O)O)NC(C)=O)[C@@H](C)CC)C(C)C)C(=O)N[C@@H](C)c1ccccc1` (Ac-D[dE]IV[Hyp](Bn)[X9]-{NH(1S-phenylethyl)}) as the compound, how does the IC50 (NS3 [1]) read?
**A.** 490 nM

**Q.** For `CCCN(NC(=O)[C@@H]1C[C@@H](OCc2ccccc2)CN1C(=O)[C@@H](NC(=O)[C@@H](NC(=O)[C@@H](CCC(=O)O)NC(=O)[C@H](CC(=O)O)NC(C)=O)[C@@H](C)CC)C(C)C)C(=O)NCc1ccccc1` (Ac-D[dE]IV[Hyp](Bn)[azaNva]-NHBn), which IC50 (NS3 [1]) is on record?
**A.** 590 nM

**Q.** `CCCN(NC(=O)[C@@H]1C[C@@H](OCc2ccccc2)CN1C(=O)[C@@H](NC(=O)[C@@H](NC(=O)[C@@H](CCC(=O)O)NC(=O)[C@H](CC(=O)O)NC(C)=O)[C@@H](C)CC)C(C)C)C(=O)NCc1ccc2c(c1)OCO2` (Ac-D[dE]IV[Hyp](Bn)[azaNva]-NHPiperonyl) was tested. Which IC50 (NS3 [1]) did it give?
**A.** 500 nM

**Q.** How did the IC50 (NS3 [1]) turn out when `CCCN(NC(=O)[C@@H]1C[C@@H](OCc2ccccc2)CN1C(=O)[C@@H](NC(=O)[C@@H](NC(=O)[C@@H](CCC(=O)O)NC(=O)[C@H](CC(=O)O)NC(C)=O)[C@@H](C)CC)C(C)C)C(=O)N[C@H]1CCc2ccccc21` (Ac-D[dE]IV[Hyp](Bn)[azaNva]-X1) was run?
**A.** 100 nM

**Q.** `CCCN(NC(=O)[C@@H]1C[C@@H](OCc2ccccc2)CN1C(=O)[C@@H](NC(=O)[C@@H](NC(=O)[C@@H](CCC(=O)O)NC(=O)[C@H](CC(=O)O)NC(C)=O)[C@@H](C)CC)C(C)C)C(=O)N[C@@H](C)c1cccc2ccccc12` (Ac-D[dE]IV[Hyp](Bn)[azaNva]-X3) was tested. Which IC50 (NS3 [1]) did it give?
**A.** 490 nM

**Q.** How did the IC50 (NS3 [1]) turn out when `CCCN(NC(=O)[C@@H]1C[C@@H](OCc2ccccc2)CN1C(=O)[C@@H](NC(=O)[C@@H](NC(=O)[C@@H](CCC(=O)O)NC(=O)[C@H](CC(=O)O)NC(C)=O)[C@@H](C)CC)C(C)C)C(=O)N[C@@H](C)c1ccc(Br)cc1` (Ac-D[dE]IV[Hyp](Bn)[azaNva]-X4) was run?
**A.** 72 nM

**Q.** `CCCN(NC(=O)[C@@H]1C[C@@H](OCc2ccccc2)CN1C(=O)[C@@H](NC(=O)[C@@H](NC(=O)[C@@H](CCC(=O)O)NC(=O)[C@H](CC(=O)O)NC(C)=O)[C@@H](C)CC)C(C)C)C(=O)N[C@@H](C)C1CCCCC1` (Ac-D[dE]IV[Hyp](Bn)[azaNva]-X11) was tested. Which IC50 (NS3 [1]) did it give?
**A.** 420 nM

**Q.** For `CCCN(NC(=O)[C@@H]1C[C@@H](OCc2ccccc2)CN1C(=O)[C@@H](NC(=O)[C@@H](NC(=O)[C@@H](CCC(=O)O)NC(=O)[C@H](CC(=O)O)NC(C)=O)[C@@H](C)CC)C(C)C)C(=O)N1CCc2ccccc21` (Ac-D[dE]IV[Hyp](Bn)[azaNva]-X13), which IC50 (NS3 [1]) is on record?
**A.** 4400 nM

**Q.** `CCCN(NC(=O)[C@@H]1C[C@@H](OCc2ccccc2)CN1C(=O)[C@@H](NC(=O)[C@@H](NC(=O)[C@@H](CCC(=O)O)NC(=O)[C@H](CC(=O)O)NC(C)=O)[C@@H](C)CC)C(C)C)C(=O)N[C@@H](C)c1nnn[nH]1` (Ac-D[dE]IV[Hyp](Bn)[azaNva]-X14) was tested. Which IC50 (NS3 [1]) did it give?
**A.** 860 nM

**Q.** With `CCCN(NC(=O)[C@@H]1C[C@@H](OCc2ccccc2)CN1C(=O)[C@@H](NC(=O)[C@@H](NC(=O)[C@@H](CCC(=O)O)NC(=O)[C@H](CC(=O)O)NC(C)=O)[C@@H](C)CC)C(C)C)C(=O)N[C@H](C)c1ccccc1` (Ac-D[dE]IV[Hyp](Bn)[azaNva]-{NH(1R-phenylethyl)}) as the compound, how does the IC50 (NS3 [1]) read?
**A.** 4300 nM

**Q.** `CCCN(NC(=O)[C@@H]1C[C@@H](OCc2ccccc2)CN1C(=O)[C@@H](NC(=O)[C@@H](NC(=O)[C@@H](CCC(=O)O)NC(=O)[C@H](CC(=O)O)NC(C)=O)[C@@H](C)CC)C(C)C)C(=O)N[C@@H](CC)c1ccccc1` (Ac-D[dE]IV[Hyp](Bn)[azaNva]-{NH(1S-phenylpropyl)}) was tested. Which IC50 (NS3 [1]) did it give?
**A.** 440 nM

**Q.** For `CCCN(NC(=O)[C@@H]1C[C@@H](OCc2ccccc2)CN1C(=O)[C@@H](NC(=O)[C@@H](NC(=O)[C@@H](CCC(=O)O)NC(=O)[C@H](CC(=O)O)NC(C)=O)[C@@H](C)CC)C(C)C)C(=O)N(C)Cc1ccccc1` (Ac-D[dE]IV[Hyp](Bn)[azaNva]-{NMe(benzyl)}), which IC50 (NS3 [1]) is on record?
**A.** 8400 nM

**Q.** How did the IC50 (NS3 [2]) turn out when Ac-DDIVPC-OH was run?
**A.** 43000 nM
